Experiment [1] concerns P388. As to the kind of experiment: Growth inhibition of mouse P388 cells at 1 ug/mL after 48 hrs relative to control. The class given is functional. As to conditions: P388, 48 h, read-out: GI. In outline: (§1)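 P-388 murine lymphocytic leukemia cells incubated with compound 48 h at 37° under humidified 5% CO2; cells counted by Coulter counter. Inhibitory ratio (%) = (1 − (T − C0)/(C − C0)) × 100, where T is the count with compound, C the count without compound and C0 the count at culture start.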

The test system of experiment [2] is P388. As to the kind of experiment: Growth inhibition of mouse P388 cells at 0.1 ug/mL after 48 hrs relative to control. The class given is functional. As to conditions: P388, 48 h, read-out: GI. In outline:
as §1

In experiment [3] the test system is P388. The experiment is described as follows: Growth inhibition of mouse P388 cells at 0.01 ug/mL after 48 hrs relative to control. The settings on record: P388, 48 h, read-out: GI. The class given is functional. In outline: as §1
Experiment [4] relates to Brassica juncea. The experiment is described as follows: Growth regulatory activity in Brassica juncea assessed as complete inhibition of stem growth at 1000 ppm after 10 days. The class given is functional, organism-based.
Experiment [5] deals with Brassica juncea. The experiment is described as follows: Growth regulatory activity in Brassica juncea assessed as complete inhibition of stem growth at 500 ppm after 10 days. The class given is functional, organism-based.
In experiment [6] the test system is Brassica juncea. The experiment is described as follows: Growth regulatory activity in Brassica juncea assessed as inhibition of stem growth at 250 ppm after 10 days. The class given is functional, organism-based.
Experiment [7] concerns Brassica juncea. As to the kind of experiment: Growth regulatory activity in Brassica juncea assessed as complete inhibition of root growth at 1000 ppm after 10 days. The class given is functional, organism-based.
Experiment [8] deals with Brassica juncea. The experiment is described as follows: Growth regulatory activity in Brassica juncea assessed as complete inhibition of root growth at 500 ppm after 10 days. The class given is functional, organism-based.
Experiment [9] relates to Brassica juncea. As to the kind of experiment: Growth regulatory activity in Brassica juncea assessed as complete inhibition of root growth at 250 ppm after 10 days. The class given is functional, organism-based.
The test system of experiment [10] is Cucumis sativus. The experiment is described as follows: Growth regulatory activity in Cucumis sativus assessed as complete inhibition of stem growth at 1000 ppm after 10 days. The class given is functional, organism-based.
Experiment [11] relates to Cucumis sativus. The experiment is described as follows: Growth regulatory activity in Cucumis sativus assessed as complete inhibition of stem growth at 500 ppm after 10 days. The class given is functional, organism-based.
Experiment [12] concerns Cucumis sativus. The experiment is described as follows: Growth regulatory activity in Cucumis sativus assessed as inhibition of stem growth at 100 ppm after 10 days. The class given is functional, organism-based.
The test system of experiment [13] is Cucumis sativus. The experiment is described as follows: Growth regulatory activity in Cucumis sativus assessed as complete inhibition of root growth at 500 ppm after 10 days. The class given is functional, organism-based.
Experiment [14] relates to Cucumis sativus. The experiment is described as follows: Growth regulatory activity in Cucumis sativus assessed as inhibition of root growth at 100 ppm after 10 days. The class given is functional, organism-based.
Experiment [15] has as its system P388. The experiment is described as follows: Growth inhibition of mouse P388 cells at 10 ug/mL after 48 hrs relative to control. The class given is functional. The settings on record: P388, 48 h, read-out: GI. In outline: as §1
Experiment [16] has as its system Echinochloa frumentacea. As to the kind of experiment: Growth regulatory activity in Echinochloa frumentacea assessed as complete inhibition of root growth at 500 ppm after 10 days. The class given is functional, organism-based.
For experiment [17], the system named is Echinochloa frumentacea. The experiment is described as follows: Growth regulatory activity in Echinochloa frumentacea assessed as complete inhibition of root growth at 1000 ppm after 10 days. The class given is functional, organism-based.
The test system of experiment [18] is Echinochloa frumentacea. The experiment is described as follows: Growth regulatory activity in Echinochloa frumentacea assessed as complete inhibition of stem growth at 500 ppm after 10 days. The class given is functional, organism-based.
Experiment [19] deals with Echinochloa frumentacea. The experiment is described as follows: Growth regulatory activity in Echinochloa frumentacea assessed as complete inhibition of stem growth at 1000 ppm after 10 days. The class given is functional, organism-based.
The subject of experiment [20] is Cucumis sativus. As to the kind of experiment: Growth regulatory activity in Cucumis sativus assessed as inhibition of root growth at 250 ppm after 10 days. The class given is functional, organism-based.
Experiment [21] deals with Cucumis sativus. As to the kind of experiment: Growth regulatory activity in Cucumis sativus assessed as inhibition of root growth at 500 ppm after 10 days. The class given is functional, organism-based.
Experiment [22] relates to Cucumis sativus. As to the kind of experiment: Growth regulatory activity in Cucumis sativus assessed as complete inhibition of root growth at 1000 ppm after 10 days. The class given is functional, organism-based.
The test system of experiment [23] is Cucumis sativus. As to the kind of experiment: Growth regulatory activity in Cucumis sativus assessed as inhibition of stem growth at 250 ppm after 10 days. The class given is functional, organism-based.
Experiment [24] deals with Echinochloa frumentacea. As to the kind of experiment: Growth regulatory activity in Echinochloa frumentacea assessed as inhibition of stem growth at 500 ppm after 10 days. The class given is functional, organism-based.
Experiment [25] deals with Brassica juncea. As to the kind of experiment: Growth regulatory activity in Brassica juncea assessed as inhibition of stem growth at 500 ppm after 10 days. The class given is functional, organism-based.
For experiment [26], the system named is Cucumis sativus. As to the kind of experiment: Growth regulatory activity in Cucumis sativus assessed as complete inhibition of stem growth at 250 ppm after 10 days. The class given is functional, organism-based.
Experiment [27] deals with Cucumis sativus. As to the kind of experiment: Growth regulatory activity in Cucumis sativus assessed as complete inhibition of root growth at 250 ppm after 10 days. The class given is functional, organism-based.
Experiment [28] concerns Echinochloa frumentacea. The experiment is described as follows: Growth regulatory activity in Echinochloa frumentacea assessed as inhibition of root growth at 1000 ppm after 10 days. The class given is functional, organism-based.
For experiment [29], the system named is Echinochloa frumentacea. The experiment is described as follows: Growth regulatory activity in Echinochloa frumentacea assessed as inhibition of stem growth at 1000 ppm after 10 days. The class given is functional, organism-based.
In experiment [30] the test system is Brassica juncea. The experiment is described as follows: Growth regulatory activity in Brassica juncea assessed as inhibition of root growth at 1000 ppm after 10 days. The class given is functional, organism-based.
Experiment [31] deals with Cucumis sativus. The experiment is described as follows: Growth regulatory activity in Cucumis sativus assessed as complete inhibition of root growth at 100 ppm after 10 days. The class given is functional, organism-based.
Experiment [32] concerns Echinochloa frumentacea. As to the kind of experiment: Growth regulatory activity in Echinochloa frumentacea assessed as complete inhibition of root growth at 250 ppm after 10 days. The class given is functional, organism-based.
Experiment [33] relates to Brassica juncea. The experiment is described as follows: Growth regulatory activity in Brassica juncea assessed as inhibition of root growth at 250 ppm after 10 days. The class given is functional, organism-based.
In experiment [34] the test system is Echinochloa frumentacea. As to the kind of experiment: Growth regulatory activity in Echinochloa frumentacea assessed as inhibition of root growth at 500 ppm after 10 days. The class given is functional, organism-based.
Experiment [35] deals with Brassica juncea. As to the kind of experiment: Growth regulatory activity in Brassica juncea assessed as inhibition of root growth at 500 ppm after 10 days. The class given is functional, organism-based.
Experiment [36] concerns Echinochloa frumentacea. As to the kind of experiment: Growth regulatory activity in Echinochloa frumentacea assessed as inhibition of stem growth at 250 ppm after 10 days. The class given is functional, organism-based.

Calls of active or inactive are those of the source. No cut-off for these calls is given here.

For `COc1cccc2c1C(=O)c1c(O)c3c(c(O)c1C2=O)C[C@@](O)(C(=O)CO)C[C@@H]3O[C@H]1C[C@H](N)[C@H](O)[C@H](C)O1` [DOXORUBICIN], the inhibition of growth at 1 µg/mL in the experiment with P388 [1] amounted to 105%. The inhibition of growth at 0.1 µg/mL in the experiment with P388 [2] was determined as 99%. Moreover, the inhibition of growth at 0.01 µg/mL in the experiment on P388 [3] is 38%.

Consider `C=C1C(=O)O[C@@H]2[C@@H]3[C@](C)(CCC[C@@]3(C)O)CC[C@@H]12` [ARBUSCULIN A], for which the outcome in the experiment with Brassica juncea [4], in the experiment with Brassica juncea [5], with Brassica juncea [6], in the experiment with Brassica juncea [7], in the experiment with Brassica juncea [8] and with Brassica juncea [9] was Active. Further, the outcome in the experiment on Cucumis sativus [10], with Cucumis sativus [11], with Cucumis sativus [12], in the experiment on Cucumis sativus [13], in the experiment with Cucumis sativus [14] and in the experiment with Echinochloa frumentacea [16] was Active. Besides, the result with Echinochloa frumentacea [17], in the experiment on Echinochloa frumentacea [18], in the experiment on Echinochloa frumentacea [19], with Cucumis sativus [20], in the experiment with Cucumis sativus [21] and with Cucumis sativus [22] was Active. The outcome in the experiment with Cucumis sativus [23] was Active. Besides, the inhibition of growth at 10 µg/mL with P388 [15] stood at 101%. Besides, the inhibition of growth at 1 µg/mL in the experiment with P388 [1] turned out to be 45%. In addition, in the experiment with P388 [2], the inhibition of growth at 0.1 µg/mL is 2%.

As to `C[C@@H]1C(=O)O[C@H]2C1CC[C@@]1(C)CCC[C@@](C)(O)[C@H]21` (stereo not given in full), the result with Brassica juncea [4], in the experiment on Brassica juncea [7], in the experiment with Brassica juncea [8], in the experiment with Cucumis sativus [10], in the experiment on Cucumis sativus [11] and with Cucumis sativus [13] was Active. The result in the experiment with Echinochloa frumentacea [24], in the experiment on Brassica juncea [25], in the experiment on Cucumis sativus [26], with Cucumis sativus [27], in the experiment with Echinochloa frumentacea [16] and in the experiment on Echinochloa frumentacea [17] was Active. Besides, the result in the experiment on Echinochloa frumentacea [19] and in the experiment on Cucumis sativus [22] was Active.

Turning to `C[C@]12CCC[C@@](C)(O)[C@@H]1[C@H]1OC(=O)C(CO)=C1CC2`, the outcome in the experiment on Echinochloa frumentacea [28], in the experiment on Echinochloa frumentacea [29], in the experiment on Cucumis sativus [20], with Cucumis sativus [21], in the experiment on Cucumis sativus [22] and in the experiment with Brassica juncea [30] was Active.

For `C[C@]12CCC[C@@](C)(O)[C@@H]1[C@H]1OC(=O)C(CCl)=C1CC2`, the outcome in the experiment on Brassica juncea [4], in the experiment on Brassica juncea [6], in the experiment on Brassica juncea [7], in the experiment on Brassica juncea [8], in the experiment with Cucumis sativus [10] and in the experiment on Cucumis sativus [11] was Active. Also, the result in the experiment with Cucumis sativus [13], in the experiment on Echinochloa frumentacea [24], in the experiment with Brassica juncea [25], with Cucumis sativus [27], in the experiment on Cucumis sativus [31] and in the experiment with Echinochloa frumentacea [32] was Active. The result in the experiment with Echinochloa frumentacea [16], in the experiment on Echinochloa frumentacea [17], in the experiment with Echinochloa frumentacea [19], in the experiment on Cucumis sativus [22], with Cucumis sativus [23] and with Brassica juncea [33] was Active. In the experiment with P388 [15], the inhibition of growth at 10 µg/mL turned out to be 103%. Besides, the inhibition of growth at 1 µg/mL in the experiment on P388 [1] worked out at 65%. For the same molecule, the inhibition of growth at 0.1 µg/mL in the experiment with P388 [2] was determined as 26%.

Regarding `C[C@]12CCC[C@@](C)(O)[C@@H]1[C@H]1OC(=O)C(CBr)=C1CC2`, the result in the experiment with Echinochloa frumentacea [34], with Brassica juncea [4], with Brassica juncea [7], in the experiment on Cucumis sativus [10], in the experiment on Echinochloa frumentacea [17] and with Echinochloa frumentacea [19] was Active. Further, the result in the experiment with Cucumis sativus [21] and in the experiment on Brassica juncea [35] was Active. In addition, the inhibition of growth at 10 µg/mL with P388 [15] was 102%. For the same molecule, the inhibition of growth at 1 µg/mL with P388 [1] turned out to be 44%. Further, in the experiment with P388 [2], the inhibition of growth at 0.1 µg/mL worked out at 3%.

Take `CC(=O)OCC1=C2CC[C@@]3(C)CCC[C@@](C)(O)[C@@H]3[C@H]2OC1=O`: the outcome in the experiment on Echinochloa frumentacea [36], in the experiment with Brassica juncea [4] and with Brassica juncea [7] was Active.

(Values after ChEMBL document CHEMBL1150054, “Studies on the synthesis of sesquiterpene lactones, 14. Syntheses of (-)-arbusclin D and (+)-4-EPI-arbusclin D: the stereochemical assignment of arbusclin D” (1992).)
